Experimental data taken from ChEMBL document CHEMBL3425469, “Discovery of imidazo[2,1-b]thiazole HCV NS4B inhibitors exhibiting synergistic effect with other direct-acting antiviral agents” (J Med Chem, 2015).

Assays:
Hepatitis C virus [1] = test: Antiviral activity against Hepatitis C virus genotype 1b Con 1 infected in human HuH7 cells at 10 nM after 72 hrs by luciferase assay in presence of 30 nM sofobuvir; format: functional, Hepacivirus hominis, Huh-7
Summary of the method: (§1)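 Stable Con1 GT1b bicistronic luciferase replicon in Huh-7 cells, 8000 cells/well. Test compound and a marketed DAA or clemizole added alone or together at varied concentrations, 0.5% DMSO final. 72 h at 37°C, then luciferase read with Bright-Glo. Inhibition expressed as % of untreated control, with cytotoxicity run in parallel. CI and DRI derived by the Chou–Talalay median-effect method.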

Hepatitis C virus [2] = test: Antiviral activity against Hepatitis C virus genotype 1b Con 1 infected in human HuH7 cells at 10 nM after 72 hrs by luciferase assay in presence of 240 nM sofobuvir; format: functional, Hepacivirus hominis, Huh-7; summary of the method: as §1
Hepatitis C virus [3] = test: Antiviral activity against Hepatitis C virus genotype 1b Con 1 infected in human HuH7 cells at 20 nM after 72 hrs by luciferase assay in presence of 3 nM simeprevir; format: functional, Hepacivirus hominis, Huh-7
Summary of the method: (§2)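 Huh-7 cells stably carrying a GT1b Con1 bicistronic luciferase replicon, seeded at 8000 cells/well. The test compound and the partner DAA are dosed orthogonally at various concentrations, final 0.5% DMSO, then incubated 72 h at 37°C. Bright-Glo luciferase read-out gives replicon inhibition as % of untreated control. Cytotoxicity is checked in parallel by CellTiter-Fluor. CI and DRI are derived by the Chou–Talalay median-effect method.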

Hepatitis C virus [4] = test: Antiviral activity against Hepatitis C virus genotype 1b Con 1 infected in human HuH7 cells at 20 nM after 72 hrs by luciferase assay in presence of 60 nM sofobuvir; format: functional, Hepacivirus hominis, Huh-7; summary of the method: as §2
Hepatitis C virus [5] = test: Antiviral activity against Hepatitis C virus genotype 1b Con 1 infected in human HuH7 cells at 20 nM after 72 hrs by luciferase assay in presence of 17.5 uM clemizole; format: functional, Hepacivirus hominis, Huh-7; summary of the method: as §2
Hepatitis C virus [6] = test: Antiviral activity against Hepatitis C virus genotype 1b Con 1 infected in human HuH7 cells at 40 nM after 72 hrs by luciferase assay in presence of 0.04 nM daclatasvir; format: functional, Hepacivirus hominis, Huh-7; summary of the method: as §2
Hepatitis C virus [7] = test: Antiviral activity against Hepatitis C virus genotype 1b Con 1 infected in human HuH7 cells at 40 nM after 72 hrs by luciferase assay in presence of 60 nM sofobuvir; format: functional, Hepacivirus hominis, Huh-7; summary of the method: as §2
Hepatitis C virus [8] = test: Antiviral activity against Hepatitis C virus genotype 1b Con 1 infected in human HuH7 cells at 40 nM after 72 hrs by luciferase assay in presence of 5 uM clemizole; format: functional, Hepacivirus hominis, Huh-7; summary of the method: as §2
Hepatitis C virus [9] = test: Antiviral activity against Hepatitis C virus genotype 1b Con 1 infected in human HuH7 cells at 40 nM after 72 hrs by luciferase assay in presence of 15 uM clemizole; format: functional, Hepacivirus hominis, Huh-7; summary of the method: as §2
Hepatitis C virus [10] = test: Antiviral activity against Hepatitis C virus genotype 1b Con 1 infected in human HuH7 cells at 40 nM after 72 hrs by luciferase assay in presence of 20 uM clemizole; format: functional, Hepacivirus hominis, Huh-7; summary of the method: as §2
Hepatitis C virus [11] = test: Antiviral activity against Hepatitis C virus genotype 1b Con 1 infected in human HuH7 cells at 80 nM after 72 hrs by luciferase assay in presence of 3 nM simeprevir; format: functional, Hepacivirus hominis, Huh-7; summary of the method: as §2
Hepatitis C virus [12] = test: Antiviral activity against Hepatitis C virus genotype 1b Con 1 infected in human HuH7 cells at 80 nM after 72 hrs by luciferase assay in presence of 180 nM sofobuvir; format: functional, Hepacivirus hominis, Huh-7; summary of the method: as §2
Hepatitis C virus [13] = test: Antiviral activity against Hepatitis C virus genotype 1b Con 1 infected in human HuH7 cells at 80 nM after 72 hrs by luciferase assay in presence of 7.5 uM clemizole; format: functional, Hepacivirus hominis, Huh-7
Summary of the method: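 Con1 GT1b luciferase replicon Huh-7 cells, seeded at 8000 cells/well. The compound was combined orthogonally with clemizole across a range of concentrations (0.5% DMSO final) and incubated for 72 h at 37°C. Bright-Glo luciferase inhibition was expressed as a percentage of the untreated control. Cytotoxicity was run in parallel.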

Hepatitis C virus [14] = test: Antiviral activity against Hepatitis C virus genotype 1b Con 1 infected in human HuH7 cells at 160 nM after 72 hrs by luciferase assay in presence of 0.02 nM daclatasvir; format: functional, Hepacivirus hominis, Huh-7; summary of the method: as §1
Hepatitis C virus [15] = test: Antiviral activity against Hepatitis C virus genotype 1b Con1 infected in human HuH7 cells after 72 hrs by luciferase assay; format: functional, cell-based, Hepacivirus hominis; conditions: genotype 1b Con 1, Huh-7, 72 h
Summary of the method: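 Huh-7 cells stably carrying a genotype 1b Con1 bicistronic luciferase replicon, seeded at 8000 cells/well. Compounds were added at 0.5% DMSO final and incubated at 37°C for 72 h. Read-out was Bright-Glo luciferase, with cell proliferation measured by CellTiter-Fluor. EC50 is the mean of at least two independent runs. Some values are given as percent inhibition at 10 µM.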

Hepatitis C virus [16] = test: Antiviral activity against Hepatitis C virus genotype 1b harboring A156T NS3/4A mutation transfected in human HuH7 cells after 72 hrs by luciferase assay; format: functional, cell-based, Hepacivirus hominis; conditions: Huh-7, 72 h
Summary of the method: (§3)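 Huh-7 cells were transiently electroporated with genotype 1b replicon RNA carrying the specified mutation and plated at 10000 cells/well. Compounds were added at 0.5% DMSO final for 72 h at 37°C. Read-out was Bright-Glo luciferase. EC50 is the mean of two independent runs within 2-fold of each other. A reference drug EC50 was measured alongside each mutant replicon to validate it.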

Hepatitis C virus [17] = test: Antiviral activity against Hepatitis C virus genotype 1b harboring H3R NS4B mutation transfected in human HuH7 cells after 72 hrs by luciferase assay; format: functional, cell-based, Hepacivirus hominis; conditions: Huh-7, 72 h; summary of the method: as §3
Hepatitis C virus [18] = test: Antiviral activity against Hepatitis C virus genotype 1b harboring Q26R mutation transfected in human HuH7 cells after 72 hrs by luciferase assay; format: functional, cell-based, Hepacivirus hominis; conditions: Huh-7, 72 h; summary of the method: as §3
Hepatitis C virus [19] = test: Antiviral activity against Hepatitis C virus genotype 1b harboring S282T NS5B (active site) mutation transfected in human HuH7 cells after 72 hrs by luciferase assay; format: functional, cell-based, Hepacivirus hominis; conditions: Huh-7, 72 h; summary of the method: as §3
Hepatitis C virus [20] = test: Antiviral activity against Hepatitis C virus genotype 1b Con 1 infected in human HuH7 cells at 2.5 nM after 72 hrs by luciferase assay in presence of 0.02 nM daclatasvir; format: functional, Hepacivirus hominis, Huh-7; summary of the method: as §1
Hepatitis C virus [21] = test: Antiviral activity against Hepatitis C virus genotype 1b Con 1 infected in human HuH7 cells at 2.5 nM after 72 hrs by luciferase assay in presence of 0.08 nM daclatasvir; format: functional, Hepacivirus hominis, Huh-7; summary of the method: as §1
Hepatitis C virus [22] = test: Antiviral activity against Hepatitis C virus genotype 1b Con 1 infected in human HuH7 cells at 2.5 nM after 72 hrs by luciferase assay in presence of 60 nM sofobuvir; format: functional, Hepacivirus hominis, Huh-7; summary of the method: as §1
Hepatitis C virus [23] = test: Antiviral activity against Hepatitis C virus genotype 1b Con 1 infected in human HuH7 cells at 2.5 nM after 72 hrs by luciferase assay in presence of 240 nM sofobuvir; format: functional, Hepacivirus hominis, Huh-7; summary of the method: as §1
Hepatitis C virus [24] = test: Antiviral activity against Hepatitis C virus genotype 1b Con 1 infected in human HuH7 cells at 2.5 nM after 72 hrs by luciferase assay in presence of 17.5 uM clemizole; format: functional, Hepacivirus hominis, Huh-7; summary of the method: as §1
Hepatitis C virus [25] = test: Antiviral activity against Hepatitis C virus genotype 1b Con 1 infected in human HuH7 cells at 5 nM after 72 hrs by luciferase assay in presence of 30 nM sofobuvir; format: functional, Hepacivirus hominis, Huh-7; summary of the method: as §2
Hepatitis C virus [26] = test: Antiviral activity against Hepatitis C virus genotype 1b Con 1 infected in human HuH7 cells at 5 nM after 72 hrs by luciferase assay in presence of 120 nM sofobuvir; format: functional, Hepacivirus hominis, Huh-7; summary of the method: as §2
Hepatitis C virus [27] = test: Antiviral activity against Hepatitis C virus genotype 1b Con 1 infected in human HuH7 cells at 5 nM after 72 hrs by luciferase assay in presence of 240 nM sofobuvir; format: functional, Hepacivirus hominis, Huh-7; summary of the method: as §2

## O=C(c1nc2scc(C3CC3)n2c1Cl)N1CCN(C2CCCC2)C(=O)C1
Hepatitis C virus [1]
  CI: 0.69
Hepatitis C virus [2]
  CI: 0.58
Hepatitis C virus [3]
  CI: 0.94
Hepatitis C virus [4]
  CI: 0.78
Hepatitis C virus [5]
  CI: 1.18
Hepatitis C virus [6]
  CI: 0.54
Hepatitis C virus [7]
  CI: 0.67
Hepatitis C virus [8]
  CI: 1.03
Hepatitis C virus [9]
  CI: 0.94
Hepatitis C virus [10]
  CI: 1.2
Hepatitis C virus [11]
  CI: 0.62
Hepatitis C virus [12]
  CI: 0.43
Hepatitis C virus [13]
  CI: 0.85
Hepatitis C virus [14]
  CI: 0.5
Hepatitis C virus [15]
  EC50: 16 nM
Hepatitis C virus [16]
  EC50: 4 nM
Hepatitis C virus [17]
  EC50: 1100 nM
Hepatitis C virus [18]
  EC50: 350 nM
Hepatitis C virus [19]
  EC50: 15 nM
Hepatitis C virus [20]
  CI: 1.2
Hepatitis C virus [21]
  CI: 0.66
Hepatitis C virus [22]
  CI: 1.04
Hepatitis C virus [23]
  CI: 0.83
Hepatitis C virus [24]
  CI: 1.36
Hepatitis C virus [25]
  CI: 0.77
Hepatitis C virus [26]
  CI: 0.82
Hepatitis C virus [27]
  CI: 0.74
